Series [1] has as its system Trypanosoma cruzi. Description: Antitrypanosomal activity against Trypanosoma cruzi Y infected in mouse assessed as decrease in parasitemia in blood at 200 mg/kg, po upto 40 days post infection. Type of series: functional. Summed up: (§1)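 Male Swiss mice (6–8 weeks, 18–20 g), 8–10 per group, infected i.p. with 10^4 bloodstream trypomastigotes (Y strain). On dpi 5, a single 200 mg/kg oral gavage dose was given in water with 10% Tween-80. Parasitemia was counted daily from dpi 6 to 21 by the Pizzi-Brener method. Body weight was recorded weekly. Mortality was recorded daily, and cumulative mortality at 40 dpi and M50 were calculated.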

Series [2] has as its system Trypanosoma cruzi. Put plainly: Antitrypanosomal activity against Trypanosoma cruzi Y infected in mouse assessed as decrease in mouse mortality at 200 mg/kg, po after 20 days post infection. It counts as functional, organism-based. Details: dose 200 mg/kg. Summed up: as §1
Series [3] relates to Trypanosoma cruzi. Description: Antitrypanosomal activity against Trypanosoma cruzi infected in mouse assessed as reduction in inflammatory foci in cardiac muscle at 100 mg/kg, po after 6 days post infection. It counts as functional, organism-based. Details: dose 100 mg/kg. The conditions noted are these: Muscle tissue. Summed up: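 Infected mice were dosed by gavage at 100 mg/kg daily for 10 days from dpi 6. Two mice per group were euthanized at 14 dpi. Paraffin heart sections were stained with hematoxylin-eosin. Under a 40× objective, parasite nests and inflammatory foci (≥10 mononuclear cells) were counted per mm2 over 30 fields.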

Series [4] has as its system Mus musculus. Description: Toxicity in mouse assessed as GPT level in blood at 400 mg/kg, po after 4 days. Type of series: organism-based. Details: dose 400 mg/kg, route oral. The conditions noted are these: in vivo, 96 h. Summed up:
(§2)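 Uninfected male Swiss mice, 8–10 per group, received by gavage either a single 400 mg/kg dose or 10 doses of 100 mg/kg (vehicle water with 10% Tween-80). GOT, GPT and urea were measured directly in blood with the Reflotron system, and body weight was recorded. Single-dose toxicity was analyzed 4 days after treatment.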

In series [5] the test system is Trypanosoma cruzi. Put plainly: Antitrypanosomal activity against Trypanosoma cruzi amastigotes infected in mouse embryo heart muscle cells assessed as endocytic index at 40 uM. Type of series: functional, organism-based. Summed up:
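Mouse embryo heart muscle cells (10^5/well) were plated on gelatin-coated coverslips and infected after 24 h with trypomastigotes at 10:1 parasite/host cell. After another 24 h, cultures were washed and exposed to compounds at 10–40 µM final. At intervals, cells were fixed in Bouin's solution and stained with Giemsa. Percent infection and endocytic index (parasites/100 cells) were counted, and IC50 was derived.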

Series [6] concerns Trypanosoma cruzi. Put plainly: Antitrypanosomal activity against Trypanosoma cruzi amastigotes infected in mouse peritoneal macrophages assessed as endocytic index at 30 uM after 1-4 days. It counts as functional, organism-based. Summed up:
(§3)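 Swiss mouse peritoneal macrophages (3 × 10^5/well) were plated for 24 h, then infected with Y-strain trypomastigotes (10:1) in DMEM with 10% FCS for 3 h. Free parasites were washed off, and compounds were added at 2.5–30 µM final for 1–4 days. Cells were fixed in Bouin's solution and stained with Giemsa. Percent infection and endocytic index (parasites/100 cells) were counted, and IC50 was derived. Three independent experiments.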

The nature of series [7]: Cytotoxicity against swiss mouse HMC after 48 hrs by MTT assay. The conditions noted are these: read-out: LC50. Summed up:
(§4)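 Uninfected host cells were exposed to compounds at 37°C for 2 days, with compound stocks in DMSO. Cells were Swiss mouse peritoneal macrophages or primary mouse embryo heart muscle cells (18-day embryos, trypsin/collagenase dissociated, gelatin-coated coverslips, DMEM with horse and fetal calf sera, chicken embryo extract). Viability was read by MTT at 490 nm to give LC50.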

Series [8] relates to Trypanosoma cruzi. Description: Antitrypanosomal activity against Trypanosoma cruzi trypomastigotes assessed as alteration in autophagosome-like structure formation at 17 uM after 24 hrs by Transmission electron microscopy. Type of series: functional, organism-based. Summed up:
(§5)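 Y-strain bloodstream trypomastigotes (5 × 10^6/ml) were treated for 24 h, washed in PBS, and fixed in 2.5% glutaraldehyde in 0.1 M cacodylate (pH 7.2). They were postfixed with OsO4/ferricyanide/CaCl2, dehydrated in acetone, and embedded in epoxy. Ultrathin sections were stained with uranyl acetate and lead citrate and examined by transmission EM.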

For series [9], the system named is Trypanosoma cruzi. Put plainly: Antitrypanosomal activity against Trypanosoma cruzi infected in mouse assessed as decrease in mortality rate at 100 mg/kg, po after 6 days post infection. On the set-up: dose 100 mg/kg. It counts as functional, organism-based. Summed up:
(§6)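 Male Swiss mice, 8–10 per group, infected i.p. with 10^4 bloodstream trypomastigotes. From dpi 6, mice received 10 consecutive daily gavage doses of 100 mg/kg in water with 10% Tween-80. Parasitemia was read daily on dpi 6–21 by the Pizzi-Brener method. Mortality was noted daily, and %CM at 40 dpi and M50 were calculated.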

The test system of series [10] is Mus musculus. Put plainly: Toxicity in mouse assessed as GOT level in blood at 400 mg/kg, po after 4 days. It counts as organism-based. Details: dose 400 mg/kg, route oral. The conditions noted are these: in vivo, 96 h. Summed up: as §2
The subject of series [11] is Trypanosoma cruzi. Put plainly: Antitrypanosomal activity against Trypanosoma cruzi infected in mouse assessed as decrease in parasitemia in blood at 100 mg/kg, po after 6 days post infection. It counts as functional. Summed up: as §6
For series [12], the system named is Trypanosoma cruzi. Description: Antitrypanosomal activity against Trypanosoma cruzi Y infected in mouse assessed as decrease in mouse mortality at 200 mg/kg, po upto 40 days post infection. It counts as functional, organism-based. On the set-up: dose 200 mg/kg. Summed up:
as §1

The test system of series [13] is Mus musculus. Description: Toxicity in mouse assessed as body weight at 400 mg/kg, po after 4 days. It counts as organism-based. On the set-up: dose 400 mg/kg, route oral. The following applies: in vivo, 96 h. Summed up:
as §2

Series [14] relates to Trypanosoma cruzi. Put plainly: Antitrypanosomal activity against Trypanosoma cruzi trypomastigotes assessed as increase in vesicles size near the flagellar pocket at 17 uM after 24 hrs by Transmission electron microscopy. It counts as functional, organism-based. Summed up: as §5
In series [15] the test system is Mus musculus. Description: Toxicity in mouse assessed as urea level in blood at 400 mg/kg, po after 4 days. It counts as organism-based. Details: dose 400 mg/kg, route oral. The conditions noted are these: in vivo, 96 h. Summed up:
as §2

Series [16] has as its system Trypanosoma cruzi. Description: Antitrypanosomal activity against Trypanosoma cruzi amastigotes infected in mouse peritoneal macrophages assessed as inhibition of infection at 30 uM after 1-4 days. It counts as functional, organism-based. Summed up: as §3
The nature of series [17]: Cytotoxicity against Swiss mouse peritoneal macrophages after 48 hrs by MTT assay. Type of series: cell-based, Peritoneal macrophage cell. The following applies: read-out: LC50. Summed up:
as §4
(Tetrazolium dyes change colour on reduction, which living cells bring about.)

For series [18], the system named is Trypanosoma cruzi. Description: Antitrypanosomal activity against Trypanosoma cruzi trypomastigotes assessed as parasite body rounding at 17 uM after 24 hrs by scanning electron microscopy. It counts as functional, organism-based. Summed up: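 Trypomastigotes (5 × 10^6/ml) were treated for 24 h and adhered to poly-L-lysine coverslips. They were fixed in 2.5% glutaraldehyde in 0.1 M cacodylate (pH 7.2) for 40 min and postfixed for 30 min in 1% OsO4, 0.8% ferricyanide and 2.5 mM CaCl2. Samples were acetone-dehydrated, critical-point dried, gold-coated (20 nm) and examined by scanning EM.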

The source made the active and inactive calls. No cut-off for these calls is given here.

Consider `Cn1c([N+](=O)[O-])cnc1-c1nnc(N/N=C\c2ccc([N+](=O)[O-])cc2)s1`, for which the result in [1] was Active. In addition, in [2], the outcome was inactive.

For the compound `Cn1c([N+](=O)[O-])cnc1-c1nnc(N/N=C\c2cc(C(C)(C)C)c(O)c(C(C)(C)C)c2)s1`, the result in series [1] was Active. For the same compound, in [2], the outcome was inactive.

On to `Cn1c([N+](=O)[O-])cnc1-c1nnc(N/N=C\c2ccc(Br)cc2)s1`, for which the result in series [3], in series [8], in series [9], in [12], in [14] and in series [18] was Active. The Activity in series [4] is 27.9 U/L; in series [1], 60%; in series [10] it was 118 U/L; in [13], 25.2 g; in series [15], 62.7 mg/dL. For the same compound, the result in series [5], in [6], in [11] and in series [16] was inactive. For the same compound, the CC50 at 48 h was > 120 µM in [7] and > 60 µM in series [17].

Regarding `Cn1c([N+](=O)[O-])cnc1-c1nnc(N/N=C\c2ccccc2O)s1`, the outcome in series [1] and in series [12] was inactive.

Source of the values: ChEMBL document CHEMBL1255468 (Antimicrob Agents Chemother, 2010).
